Source: ChEMBL document CHEMBL1149910, “2-(6-aryl-3(Z)-hexen-1,5-diynyl)anilines as a new class of potent antitubulin agents” (J Med Chem, 2008)
The source made the active and inactive calls. The rule behind the calls is not given here.

What was measured:
MDA-MB-231 [1] = experiment: Cell cycle arrest in human MDA-MB-231 cells assessed as accumulation of 2N cells at 9.0 uM after 24 hrs by flow cytometry; type: functional
MDA-MB-231 [2] = experiment: Cell cycle arrest in human MDA-MB-231 cells assessed as accumulation at sub-G1 phase at 3.6 uM after 24 hrs by flow cytometry; type: functional
MDA-MB-231 [3] = experiment: Cell cycle arrest in human MDA-MB-231 cells assessed as accumulation at sub-G1 phase at 9.0 uM after 72 hrs by flow cytometry; type: functional
TK-10 = experiment: Cytotoxicity against human TK10 cells; type: functional
Method in brief: (§1)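 Tested in the NCI in vitro antitumor screening protocol across a tumor cell line panel. GI₅₀ is the concentration producing a 50% reduction in cell growth.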

786-0 = experiment: Cytotoxicity against human 786-0 cells; type: functional; method in brief: as §1
SN12C = experiment: Cytotoxicity against human SN12C cells; type: functional; method in brief: as §1
A549 = experiment: Cytotoxicity against human A549/ATCC cells; type: functional; method in brief: as §1
MDA-MB-231 [4] = experiment: Cell cycle arrest in human MDA-MB-231 cells assessed as accumulation of >4N cells at 36.0 uM after 24 hrs by flow cytometry; type: functional
MDA-MB-231 [5] = experiment: Cell cycle arrest in human MDA-MB-231 cells assessed as accumulation of 2N cells at 3.6 uM after 24 hrs by flow cytometry; type: functional
HCT-116 = experiment: Cytotoxicity against human HCT116 cells; type: functional; method in brief: as §1
SW-620 = experiment: Cytotoxicity against human SW620 cells; type: functional; method in brief: as §1
U-251 = experiment: Cytotoxicity against human U251 cells; type: functional; method in brief: as §1
MDA-MB-231 [6] = experiment: Cell cycle arrest in human MDA-MB-231 cells assessed as accumulation of >4N cells at 3.6 uM after 72 hrs by flow cytometry; type: functional
MDA-MB-231 [7] = experiment: Cell cycle arrest in human MDA-MB-231 cells assessed as accumulation of 2N cells at 3.6 uM after 72 hrs by flow cytometry; type: functional
MDA-MB-231 [8] = experiment: Cell cycle arrest in human MDA-MB-231 cells assessed as accumulation of >4N cells at 9.0 uM after 24 hrs by flow cytometry; type: functional
Method in brief: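 MDA-MB-231/ATCC cells were grown in DMEM with 10% fetal bovine serum, […], 1% nonessential amino acids, penicillin and streptomycin at 37 °C in 5% CO₂. They were exposed to 3.6, 9.0, 18, 27 or 36 µM for 24 or 72 h, with colchicine as control. DNA content was then read by flow cytometry, and […] cells were scored.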

MCF7 = experiment: Cytotoxicity against human MCF7 cells; type: functional; method in brief: as §1
MDA-MB-231 [9] = experiment: Cell cycle arrest in human MDA-MB-231 cells assessed as accumulation of 4N cells at 3.6 uM after 24 hrs by flow cytometry; type: functional
MDA-MB-231 [10] = experiment: Cell cycle arrest in human MDA-MB-231 cells assessed as accumulation of 2N cells at 18.0 uM after 24 hrs by flow cytometry; type: functional
MDA-MB-231 [11] = experiment: Effect on microtubule depolymerization in human MDA-MB-231 cells at 36 uM after 2 hrs; type: functional, cell-based
Method in brief: (§2)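 MDA-MB-231/ATCC cells grown on glass coverslips (1 × 10⁴ cells) for 24 h, then exposed to 3.6, 9, 18, 27 or 36 µM at 37 °C for 2 h. Fixed in 4% paraformaldehyde, permeabilized with Triton X-100, and immunostained for α-tubulin and ninein with DAPI counterstain. Interphase microtubule networks compared with untreated cells by confocal microscopy.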

UO-31 = experiment: Cytotoxicity against human UO31 cells; type: functional
Method in brief: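 NCI in vitro antitumor screening protocol; GI50 taken as the concentration giving 50% reduction in cell growth.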

LOX IMVI = experiment: Cytotoxicity against human LOXIMVI cells; type: functional; method in brief: as §1
HOP-62 = experiment: Cytotoxicity against human HOP62 cells; type: functional; method in brief: as §1
MDA-MB-231 [12] = experiment: Cell cycle arrest in human MDA-MB-231 cells assessed as accumulation of 2N cells at 18.0 uM after 72 hrs by flow cytometry; type: functional
NCI-H522 = experiment: Cytotoxicity against human NCI-H522 cells; type: functional; method in brief: as §1
[13] = Inhibition of bovine tubulin polymerization; design: species or system Bos taurus
Method in brief: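 Purified bovine tubulin incubated at 37 °C in buffer containing 20% glycerol and 1 mM GTP, with test compound at 3.6–36 µM. Polymerization followed kinetically by the increase in fluorescence. Colchicine and paclitaxel served as controls.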

SR = experiment: Cytotoxicity against human SR cells; type: functional; method in brief: as §1
MDA-MB-231 [14] = experiment: Cell cycle arrest in human MDA-MB-231 cells assessed as accumulation of 2N cells at 27.0 uM after 72 hrs by flow cytometry; type: functional
MDA-MB-231 [15] = experiment: Effect on microtubule depolymerization in human MDA-MB-231 cells assessed as disorganized microtubule cytoskeleton at 9 uM after 2 hrs relative to control; type: functional, cell-based; method in brief: as §2
Hs-578T = experiment: Cytotoxicity against human HS578T cells; type: functional; method in brief: as §1
SK-MEL-28 = experiment: Cytotoxicity against human SK-MEL28 cells; type: functional
Method in brief: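 Tested in the NCI in vitro antitumor screening protocol against human tumour cell lines.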

EKVX = experiment: Cytotoxicity against human EKVX cells; type: functional; method in brief: as §1
HCT-15 = experiment: Cytotoxicity against human HCT15 cells; type: functional; method in brief: as §1
MDA-MB-231 [16] = experiment: Cell cycle arrest in human MDA-MB-231 cells assessed as accumulation at sub-G1 phase at 27.0 uM after 24 hrs by flow cytometry; type: functional
RPMI-8226 = experiment: Cytotoxicity against human RPMI8226 cells; type: functional; method in brief: as §1
KM12 = experiment: Cytotoxicity against human KM12 cells; type: functional; method in brief: as §1
[17] = system: MDA-MB-231 (Homo sapiens); experiment: Induction of apoptosis in human MDA-MB-231 cells assessed as induction of caspase 8 activation at 36 uM after 72 hrs by colorimetric assay relative to control
MDA-MB-231 [18] = experiment: Cell cycle arrest in human MDA-MB-231 cells assessed as accumulation of 4N cells at 9.0 uM after 24 hrs by flow cytometry; type: functional
[19] = read-out: LC50 (the source's name)

Nc1ccccc1C#C/C=C\C#Cc1ccccc1C(F)(F)F
Activity (MDA-MB-231 [1]): 9.3%
Activity (MDA-MB-231 [2]): 23.6%
Activity (MDA-MB-231 [3]): 53.9%
GI50 (TK-10): 8.3 µM
TGI (TK-10): 27.9 µM
CC50 (TK-10; [19]): 78.4 µM
GI50 (786-0): 0.7 µM
TGI (786-0): 17.7 µM
CC50 (786-0; [19]): 67 µM
GI50 (SN12C): 0.348 µM
TGI (SN12C): 6.52 µM
CC50 (SN12C; [19]): 30.9 µM
GI50 (A549): 0.745 µM
TGI (A549): 15.2 µM
CC50 (A549; [19]): 59.5 µM
Activity (MDA-MB-231 [4]): 36.3%
Activity (MDA-MB-231 [5]): 9.5%
GI50 (HCT-116): 0.423 µM
TGI (HCT-116): 12.5 µM
CC50 (HCT-116; [19]): 47.4 µM
GI50 (SW-620): 0.479 µM
TGI (SW-620): 19.7 µM
CC50 (SW-620; [19]): 69.2 µM
GI50 (U-251): 0.666 µM
TGI (U-251): 17.5 µM
CC50 (U-251; [19]): 45.4 µM
Activity (MDA-MB-231 [6]): 10.3%
Activity (MDA-MB-231 [7]): 23.3%
Activity (MDA-MB-231 [8]): 34%
GI50 (MCF7): 0.681 µM
TGI (MCF7): > 100 µM
CC50 (MCF7; [19]): > 100 µM
Activity (MDA-MB-231 [9]): 35.6%
Activity (MDA-MB-231 [10]): 9.5%
Activity (MDA-MB-231 [11]): Active
GI50 (UO-31): 3.06 µM
TGI (UO-31): 25.1 µM
CC50 (UO-31; [19]): 94.9 µM
GI50 (LOX IMVI): 0.499 µM
TGI (LOX IMVI): 10.5 µM
CC50 (LOX IMVI; [19]): 46.2 µM
GI50 (HOP-62): 0.77 µM
TGI (HOP-62): 26.1 µM
CC50 (HOP-62; [19]): 69.5 µM
Activity (MDA-MB-231 [12]): 7.1%
GI50 (NCI-H522): 0.597 µM
TGI (NCI-H522): 12.2 µM
CC50 (NCI-H522; [19]): 51.2 µM
IC50 [13]: 9 µM
GI50 (SR): 0.247 µM
TGI (SR): 0.691 µM
CC50 (SR; [19]): > 100 µM
Activity (MDA-MB-231 [14]): 6.8%
Activity (MDA-MB-231 [15]): Active
GI50 (Hs-578T): 0.501 µM
TGI (Hs-578T): 28.9 µM
CC50 (Hs-578T; [19]): > 100 µM
TGI (SK-MEL-28): 30.1 µM
CC50 (SK-MEL-28; [19]): 80.2 µM
GI50 (EKVX): 0.358 µM
TGI (EKVX): 12.4 µM
CC50 (EKVX; [19]): 40.4 µM
GI50 (HCT-15): 1.26 µM
TGI (HCT-15): 11.4 µM
CC50 (HCT-15; [19]): 51.1 µM
Activity (MDA-MB-231 [16]): 24.7%
GI50 (RPMI-8226): 0.738 µM
TGI (RPMI-8226): > 100 µM
CC50 (RPMI-8226; [19]): > 100 µM
GI50 (KM12): 0.371 µM
TGI (KM12): 20.3 µM
CC50 (KM12; [19]): > 100 µM
fold change (FC) [17]: 4
Activity (MDA-MB-231 [18]): 33.6%
